Experimental data: ChEMBL document CHEMBL1212854, “The structure-activity relationships of A-ring-substituted aromathecin topoisomerase I inhibitors strongly support a camptothecin-like binding mode” (2010)
Active and inactive are the calls of the source. The calls are words filed in the database; no cut-off is given here.

What was measured:
[1] = system: HOP-62; test: Cytotoxicity against human HOP62 cells; assay type: functional
Method in brief: (§1)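 NCI 60-cell-line screen (eight solid-tumour subpanels plus leukemia). A one-dose pass at 10−5 M came first. Selected compounds were then run at five concentrations from 10−8 to 10−4 M. GI50 is the concentration giving 50% growth inhibition.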

[2] = system: UACC-62; test: Cytotoxicity against human UACC62 cells; assay type: functional; method in brief: as §1
[3] = system: HCT-116; test: Cytotoxicity against human HCT116 cells; assay type: functional; method in brief: as §1
[4] = system: OVCAR-3; test: Cytotoxicity against human OVCAR-3 cells; assay type: functional; method in brief: as §1
[5] = system: SF-539; test: Cytotoxicity against human SF539 cells; assay type: functional; method in brief: as §1
[6] = system: SN12C; test: Cytotoxicity against human SN12C cells; assay type: functional; method in brief: as §1
[7] = target: T1, DNA topoisomerase 1 (Homo sapiens) (UniProt P11387); test: Inhibition of human recombinant Top1-mediated DNA cleavage at 0.1 to 100 uM after 20 mins relative to camptothecin; design: scale not given: the % may be the effect or the level left
T1 sequence (whole entry): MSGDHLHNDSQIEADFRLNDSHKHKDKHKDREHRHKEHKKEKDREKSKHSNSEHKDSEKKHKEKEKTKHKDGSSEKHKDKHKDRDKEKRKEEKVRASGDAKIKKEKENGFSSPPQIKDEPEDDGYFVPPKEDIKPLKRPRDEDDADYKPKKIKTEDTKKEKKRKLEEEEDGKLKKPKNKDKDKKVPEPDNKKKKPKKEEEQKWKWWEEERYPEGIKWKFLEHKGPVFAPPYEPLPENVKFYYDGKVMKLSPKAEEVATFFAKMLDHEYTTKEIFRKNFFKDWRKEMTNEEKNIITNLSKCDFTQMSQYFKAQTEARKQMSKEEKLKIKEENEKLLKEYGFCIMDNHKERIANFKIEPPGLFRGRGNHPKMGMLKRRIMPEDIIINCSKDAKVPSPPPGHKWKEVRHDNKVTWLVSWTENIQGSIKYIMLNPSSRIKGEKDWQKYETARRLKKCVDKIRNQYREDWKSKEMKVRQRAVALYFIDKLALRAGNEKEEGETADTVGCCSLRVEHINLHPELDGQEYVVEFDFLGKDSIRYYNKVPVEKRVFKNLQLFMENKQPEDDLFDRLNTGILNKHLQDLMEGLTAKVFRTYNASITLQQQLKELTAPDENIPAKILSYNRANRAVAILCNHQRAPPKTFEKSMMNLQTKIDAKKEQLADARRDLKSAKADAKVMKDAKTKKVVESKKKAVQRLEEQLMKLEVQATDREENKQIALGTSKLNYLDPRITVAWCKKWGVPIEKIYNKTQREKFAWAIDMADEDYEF
Method in brief: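 Human recombinant Top1 purified from baculovirus. Substrate is a 117-bp oligonucleotide, about 2 nM, 3′-end labelled with 32P-dGTP by Klenow fill-in. Stopped with 0.5% SDS, run on 20% denaturing PAGE and phosphorimaged. Cleavage graded 0 to +++ against 1 μM camptothecin.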

[8] = system: MCF7; test: Cytotoxicity against human MCF7 cells; assay type: functional; method in brief: as §1
[9] = system: DU-145; test: Cytotoxicity against human DU145 cells; assay type: functional; method in brief: as §1

Compound	GI50 [1]	GI50 [2]	GI50 [3]	GI50 [4]	GI50 [5]	GI50 [6]	Activity [7]	GI50 [8]	GI50 [9]
O=c1c2ccccc2cc2n1Cc1c-2nc2ccc(Cl)cc2c1CNCCO	7240 nM	2040 nM	2140 nM	6460 nM	4360 nM	10200 nM	50%	230 nM	–
O=c1c2ccccc2cc2n1Cc1c-2nc2cc3c(cc2c1CCCn1ccnc1)OCCO3	570 nM	930 nM	1950 nM	7080 nM	1950 nM	12600 nM	50%	190 nM	2880 nM
CN(C)Cc1c2c(nc3cc4c(cc13)OCO4)-c1cc3ccccc3c(=O)n1C2	–	–	–	–	–	–	50%	–	–
O=c1c2ccccc2cc2n1Cc1c-2nc2cc3c(cc2c1CCCN1CCOCC1)OCCO3	540 nM	1150 nM	1420 nM	1840 nM	1150 nM	1130 nM	50%	60 nM	760 nM
O=c1c2ccccc2cc2n1Cc1c-2nc2cccc(Cl)c2c1CN1CC[C@H](O)C1	1660 nM	3090 nM	1550 nM	2630 nM	1950 nM	3710 nM	20%	370 nM	3980 nM
CN1CCN(Cc2c3c(nc4cc(Cl)ccc24)-c2cc4ccccc4c(=O)n2C3)CC1	18100 nM	17000 nM	13500 nM	15100 nM	15100 nM	19000 nM	20%	10900 nM	23400 nM
O=c1c2ccccc2cc2n1Cc1c-2nc2cc3c(cc2c1CNCCO)OCCO3	5690 nM	1160 nM	2630 nM	1950 nM	4260 nM	5750 nM	50%	440 nM	2040 nM
COc1cc2c3c(n(CCCN4CCOCC4)c(=O)c2cc1OC)-c1cc2c(cc1C3=O)OCO2 [INDOTECAN]	–	30 nM	–	–	40 nM	–	Active	370 nM	–
O=c1c2ccccc2cc2n1Cc1c-2nc2cc3c(cc2c1CN1CCOCC1)OCCO3	3800 nM	990 nM	1330 nM	1700 nM	810 nM	2570 nM	75%	300 nM	930 nM
NCCCc1c2c(nc3cc4c(cc13)OCCO4)-c1cc3ccccc3c(=O)n1C2	2140 nM	1620 nM	1950 nM	1950 nM	1860 nM	1860 nM	75%	1050 nM	1820 nM
COc1cc2c3c(n(CCCn4ccnc4)c(=O)c2cc1OC)-c1cc2c(cc1C3=O)OCO2 [INDIMITECAN]	< 10 nM	< 10 nM	< 10 nM	85 nM	37 nM	< 10 nM	Active	10 nM	< 10 nM
O=c1c2ccccc2cc2n1Cc1c-2nc2cc3c(cc2c1CNCCO)OCO3	660 nM	470 nM	950 nM	1550 nM	1350 nM	1910 nM	50%	280 nM	1820 nM
Cc1cc2c(CN3CCN(C)CC3)c3c(nc2cc1F)-c1cc2ccccc2c(=O)n1C3	20100 nM	16200 nM	1800 nM	14600 nM	6460 nM	16000 nM	50%	1800 nM	2630 nM
O=c1c2ccccc2cc2n1Cc1c-2nc2ccc(Cl)cc2c1CN1CC[C@H](O)C1	1050 nM	740 nM	1100 nM	1860 nM	1260 nM	–	20%	370 nM	1660 nM
COc1cc2nc3c(c(Cn4ccnc4)c2cc1OC)Cn1c-3cc2ccccc2c1=O	–	–	–	–	–	–	inactive	–	–
COc1cc2nc3c(c(CN4CCN(C)CC4)c2cc1OC)Cn1c-3cc2ccccc2c1=O	–	–	–	–	–	–	inactive	–	–
O=c1c2ccccc2cc2n1Cc1cc3ccccc3nc1-2 [ROSETTACIN]	> 100000 nM	> 100000 nM	57300 nM	> 100000 nM	> 100000 nM	> 100000 nM	50%	60300 nM	> 100000 nM
Cc1cc2c(CNCCCn3ccnc3)c3c(nc2cc1F)-c1cc2ccccc2c(=O)n1C3	36700 nM	> 100000 nM	3050 nM	4680 nM	1100 nM	1800 nM	inactive	2210 nM	6240 nM
COc1cc2nc3c(c(CCl)c2cc1OC)Cn1c-3cc2ccccc2c1=O	–	–	–	–	–	–	inactive	–	–
CN(C)Cc1c2c(nc3cc4c(cc13)OCCO4)-c1cc3ccccc3c(=O)n1C2	3310 nM	1660 nM	1170 nM	2190 nM	2690 nM	2510 nM	75%	300 nM	2190 nM
CN1CCN(Cc2c3c(nc4ccc(Cl)cc24)-c2cc4ccccc4c(=O)n2C3)CC1	2290 nM	1410 nM	150 nM	1510 nM	1580 nM	1780 nM	20%	3310 nM	2750 nM
O=c1c2ccccc2cc2n1Cc1c-2nc2cc3c(cc2c1CCCCl)OCCO3	–	–	–	–	–	–	inactive	–	–
O=c1c2ccccc2cc2n1Cc1c-2nc2cc3c(cc2c1CN1CC[C@H](O)C1)OCO3	480 nM	350 nM	850 nM	> 100000 nM	600 nM	790 nM	50%	70 nM	–
COc1cc2nc3c(c(CNCCCn4ccnc4)c2cc1OC)Cn1c-3cc2ccccc2c1=O	–	–	–	–	–	–	inactive	–	–
Cc1cc2c(CN)c3c(nc2cc1F)-c1cc2ccccc2c(=O)n1C3	–	–	–	–	–	–	20%	–	–
